Laboratory results from ChEMBL document CHEMBL4610036, “Discovery of small molecule antagonists of chemokine receptor CXCR6 that arrest tumor growth in SK-HEP-1 mouse xenografts as a model of hepatocellular carcinoma” (Bioorg Med Chem Lett, 2020).
Calls of active or inactive are those of the source. The calls are words filed in the database; no cut-off is given here.

Tests used:
[1] = target: T1, C-X-C chemokine receptor type 6 (Homo sapiens, UniProt O00574); assay: Antagonist activity at Prolink-tagged human CXCR6 receptor assessed as inhibition of CXCL16-induced beta-arrestin recruitment by DiscoveRx cell based assay
Target sequence in this assay (O00574 whole entry): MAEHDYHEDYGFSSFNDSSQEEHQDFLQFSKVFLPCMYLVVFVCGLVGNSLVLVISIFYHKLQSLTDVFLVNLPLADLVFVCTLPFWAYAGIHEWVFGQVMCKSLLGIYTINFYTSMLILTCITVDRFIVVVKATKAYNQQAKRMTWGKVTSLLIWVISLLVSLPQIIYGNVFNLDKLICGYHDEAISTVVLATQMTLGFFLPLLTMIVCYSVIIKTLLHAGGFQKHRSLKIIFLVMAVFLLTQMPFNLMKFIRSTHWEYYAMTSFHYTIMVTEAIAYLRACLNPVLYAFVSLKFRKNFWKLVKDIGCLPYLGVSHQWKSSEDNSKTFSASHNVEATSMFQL

[2] = target: T1, C-X-C chemokine receptor type 6; assay: Antagonist activity at Prolink-tagged human CXCR6 receptor assessed as inhibition of CXCL16-induced beta-arrestin recruitment by DiscoveRx cell based assay relative to control; parameters: concentration or dose not given beside the values
Summary of the method: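 CXCR6 β-arrestin cells in assay media without G418/hygromycin, 800 cells/well, grown overnight at 37 °C; compounds added acoustically (DMSO ≤0.3%), then 20 nM CXCL16 (final) for 90 min at 37 °C. PathHunter luminescence read. Normalized between CXCL16-alone and no-ligand wells; four-parameter fit with Hill slope fixed at 1; at least two runs on different days, averaged pIC50 ± SD.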
Target sequence in this assay (O00574 whole entry, looked up): as the sequence (O00574 whole entry) above

[3] = target: T1, C-X-C chemokine receptor type 6; assay: Antagonist activity at Prolink-tagged human CXCR6 receptor assessed as inhibition of forskolin-induced cAMP accumulation by DiscoveRx cell based assay; assay type: functional
Summary of the method: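 Lance Ultra TR-FRET cAMP assay in CXCR6 β-arrestin cells, 500 cells/well in OptiMEM/2% FBS, grown overnight. Compound added, then forskolin (2.5 mM stock) in HBSS/HEPES/BSA/RO-20-1724 with or without 20 nM CXCL16, 30 min at room temperature. Eu-cAMP tracer and ULight anti-cAMP antibody added, read after 30 min. Curve fit with Hill slope 1; ≥2 independent runs.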
Target sequence in this assay (O00574 whole entry): as above

[4] = target: T1, C-X-C chemokine receptor type 6; assay: Antagonist activity at Prolink-tagged human CXCR6 receptor assessed as inhibition of forskolin-induced cAMP accumulation by DiscoveRx cell based assay relative to control; assay type: functional; parameters: concentration or dose not given beside the values
Summary of the method: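 CXCR6 β-arrestin cells in OptiMEM with 2% FBS, 500 cells/well, grown overnight; compounds added, then forskolin with 20 nM CXCL16 (stock concentrations) in HBSS/HEPES/BSA with RO-20-1724, 30 min at room temperature. cAMP read by LANCE Ultra TR-FRET after a further 30 min. Hill slope fixed at 1; at least two runs on different days, averaged pIC50 ± SD.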
Target sequence in this assay (O00574 whole entry, looked up): as the sequence (O00574 whole entry) above

Structure (SMILES) | IC50 [1] | inhibition ([2]; concentration not given here) | IC50 [3] | inhibition [4] | inhibition [2] | inhibition ([4]; concentration not given here)
COc1cc(C(=O)N[C@@H]2C[C@H]3CCC[C@@H](C2)N3Cc2nc3c(OC)cccc3s2)cc(OC)c1OC | 3.1 µM | 86% | > 50 µM | inactive |  | 
O=C(CN1[C@@H]2CCC[C@H]1C[C@H](NC(=O)c1ccc3c(c1)OCO3)C2)Nc1ccc(Cl)cc1 | > 40 µM |  | 5.3 µM |  | inactive | 84%
COc1cc(C(=O)N[C@@H]2C[C@H]3CCC[C@@H](C2)N3Cc2nc3ccccc3o2)cc(OC)c1OC | 6.9 µM | 83% | > 50 µM |  |  | 26%
COc1cc(C(=O)N[C@@H]2C[C@H]3CCC[C@@H](C2)N3Cc2c[nH]c3ccccc23)cc(OC)c1OC | > 50 µM |  | > 50 µM | inactive | inactive | 
COc1cc(C(=O)N[C@@H]2C[C@H]3CCC[C@@H](C2)N3Cc2nc3ccccc3[nH]2)cc(OC)c1OC | 10.5 µM | 84% | > 40 µM | inactive |  | 
COc1cc(C(=O)N[C@@H]2C[C@H]3CCC[C@@H](C2)N3CC(=O)Nc2ccc(Cl)cc2)cc(OC)c1OC | 1.5 µM | 101% | 14.2 µM |  |  | 93%
COc1cc(C(=O)N[C@@H]2C[C@H]3CCC[C@@H](C2)N3Cc2ccc3ccccc3c2)cc(OC)c1OC | 3.4 µM | 94% | 47.3 µM |  |  | 30%
COc1cc(C(=O)N[C@@H]2C[C@H]3CCC[C@@H](C2)N3CC(=O)Nc2c(Cl)cccc2Cl)cc(OC)c1OC | 38.2 µM | 57% | > 40 µM | inactive |  | 
COc1cc(C(=O)N[C@@H]2C[C@H]3CCC[C@@H](C2)N3CC(=O)Nc2ccccc2Br)cc(OC)c1OC | 0.16 µM | 105% | 0.9 µM |  |  | 104%
COc1cc(C(=O)N[C@@H]2C[C@H]3CCC[C@@H](C2)N3Cc2nc3c(C)cccc3s2)cc(OC)c1OC | 0.25 µM | 100% | 4.8 µM |  |  | 86%
COc1cc(C(=O)N[C@@H]2C[C@H]3CCC[C@@H](C2)N3Cc2nc3ccccc3s2)cc(OC)c1OC | 0.3 µM | 101% | 7.9 µM |  |  | 85%
COc1cc(C(=O)N[C@@H]2C[C@H]3CCC[C@@H](C2)N3Cc2nc3c(F)cccc3s2)cc(OC)c1OC | 0.11 µM | 103% | 1.9 µM |  |  | 105%
COc1ccc(C(=O)N[C@@H]2C[C@H]3CCC[C@@H](C2)N3CC(=O)Nc2ccc(Cl)cc2)cc1OC | > 40 µM |  | > 40 µM | inactive | inactive | 
COc1cc(C(=O)N[C@@H]2C[C@H]3CCC[C@@H](C2)N3CC(=O)Nc2ccc(C)cc2)cc(OC)c1OC | 9.5 µM | 100% | > 40 µM | inactive |  | 
COc1cc(C(=O)N[C@@H]2C[C@H]3CCC[C@@H](C2)N3Cc2cccc(Cl)c2)cc(OC)c1OC | 9.5 µM | 97% | 14.8 µM |  |  | 100%
COc1cc(C(=O)N[C@@H]2C[C@H]3CCC[C@@H](C2)N3Cc2nc3c(Br)cccc3s2)cc(OC)c1OC | 0.08 µM | 102% | 1 µM |  |  | 91%
COc1cc(C(=O)N[C@@H]2C[C@H]3CCC[C@@H](C2)N3CC(=O)Nc2cccc(C)c2)cc(OC)c1OC | 1.8 µM | 102% | 17.9 µM |  |  | 92%
